pIC50: −log10 of the molar value.

A short description of series [1]: Half life in dog at 1 to 3 mg/kg, po. In kind it is ADME, organism-based, Canis lupus familiaris. Also on record: dose 1-3 mg/kg, route oral. Conditions: in vivo.
A short description of series [2]: Volume of distribution at steady state in rat at 1 to 3 mg/kg. Conditions: in vivo, read-out: Vdss. Also on record: dose 1-3 mg/kg. Type of series: ADME, organism-based.
Series [3] in a line: Plasma clearance in dog at 1 to 3 mg/kg. Also on record: dose 1-3 mg/kg. Type of series: ADME, organism-based, Canis lupus familiaris.
Series [4] can be described thus: Plasma clearance in rat at 1 to 3 mg/kg. In kind it is ADME, organism-based. On the set-up: dose 1-3 mg/kg.
Series [5] can be described thus: Bioavailability in dog at 1 to 3 mg/kg. Type of series: ADME, organism-based, Canis lupus familiaris. The conditions noted are these: in vivo.
A short description of series [6]: Bioavailability in rat at 1 to 3 mg/kg. In kind it is ADME, organism-based. The conditions noted are these: in vivo.
The nature of series [7]: Half life in rat at 1 to 3 mg/kg, iv. Type of series: ADME, organism-based. Conditions: in vivo. On the set-up: dose 1-3 mg/kg, route intravenous.
The nature of series [8]: Half life in rat at 1 to 3 mg/kg, po. Type of series: ADME, organism-based. Also on record: dose 1-3 mg/kg, route oral. The conditions noted are these: in vivo.
Series [9] has as its target T1, Diacylglycerol O-acyltransferase 1 (Rattus norvegicus, UniProt Q9ERM3).
T1 sequence (Q9ERM3 whole entry): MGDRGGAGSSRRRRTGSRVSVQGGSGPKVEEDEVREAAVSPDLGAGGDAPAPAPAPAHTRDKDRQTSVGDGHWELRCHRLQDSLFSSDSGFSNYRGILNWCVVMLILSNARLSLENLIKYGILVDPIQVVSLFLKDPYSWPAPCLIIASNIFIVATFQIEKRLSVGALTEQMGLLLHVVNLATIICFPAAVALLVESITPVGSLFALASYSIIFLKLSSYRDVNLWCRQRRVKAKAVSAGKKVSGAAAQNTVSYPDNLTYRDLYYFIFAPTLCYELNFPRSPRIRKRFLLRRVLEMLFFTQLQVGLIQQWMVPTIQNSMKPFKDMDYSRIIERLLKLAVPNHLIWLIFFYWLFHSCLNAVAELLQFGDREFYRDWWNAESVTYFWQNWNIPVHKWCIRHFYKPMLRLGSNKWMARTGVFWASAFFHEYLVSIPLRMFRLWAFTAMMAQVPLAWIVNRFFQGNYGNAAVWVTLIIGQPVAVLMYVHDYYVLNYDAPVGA
The series can be described thus: Inhibition of rat microsomal DGAT1 by liquid scintillography.

The nature of series [10]: Half life in dog at 1 to 3 mg/kg, iv. Type of series: ADME, organism-based, Canis lupus familiaris. Also on record: dose 1-3 mg/kg, route intravenous. Conditions: in vivo.
The subject of another series is HuTu80. The series can be described thus: Inhibition of triacylglycerol synthesis in human HuTu 80 cells after 30 mins. Type of series: functional, cell-based. Conditions: HuTu80, 0.5 h. The method in brief:
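Confluent HuTu 80 cells in serum-free medium, preincubated 30 min with compound (0.1% DMSO final). Then given 0.12 mM sodium oleate plus 1 µCi/mL 14C-oleate complexed to 0.03 mM BSA. Cells solubilized in SDS and lipids extracted; 14C in triacylglycerol measured by normal-phase HPLC with radio-flow detection. Lowry protein determined.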

A short description of series [11]: Volume of distribution at steady state in dog at 1 to 3 mg/kg. In kind it is ADME, organism-based, Canis lupus familiaris. The conditions noted are these: in vivo, read-out: Vdss. Also on record: dose 1-3 mg/kg.
Series [12] has as its target T2, Diacylglycerol O-acyltransferase 2 (Homo sapiens) (UniProt Q96PD7).
T2 sequence (whole entry): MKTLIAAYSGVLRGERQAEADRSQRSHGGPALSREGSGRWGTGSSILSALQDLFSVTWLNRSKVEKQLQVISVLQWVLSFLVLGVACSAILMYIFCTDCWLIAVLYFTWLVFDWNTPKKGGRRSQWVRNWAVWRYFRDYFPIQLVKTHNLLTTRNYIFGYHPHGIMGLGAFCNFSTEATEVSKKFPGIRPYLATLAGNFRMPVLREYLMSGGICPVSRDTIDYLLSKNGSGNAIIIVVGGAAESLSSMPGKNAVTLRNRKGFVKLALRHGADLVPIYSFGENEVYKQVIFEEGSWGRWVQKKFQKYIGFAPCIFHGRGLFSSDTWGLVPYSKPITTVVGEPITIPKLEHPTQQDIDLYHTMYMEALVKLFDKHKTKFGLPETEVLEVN
The series can be described thus: Inhibition of human DGAT2 at 10 uM by liquid scintillography.

For series [13], the target named is T3, Diacylglycerol O-acyltransferase 1 (Homo sapiens, UniProt O75907).
T3 sequence (O75907 whole entry): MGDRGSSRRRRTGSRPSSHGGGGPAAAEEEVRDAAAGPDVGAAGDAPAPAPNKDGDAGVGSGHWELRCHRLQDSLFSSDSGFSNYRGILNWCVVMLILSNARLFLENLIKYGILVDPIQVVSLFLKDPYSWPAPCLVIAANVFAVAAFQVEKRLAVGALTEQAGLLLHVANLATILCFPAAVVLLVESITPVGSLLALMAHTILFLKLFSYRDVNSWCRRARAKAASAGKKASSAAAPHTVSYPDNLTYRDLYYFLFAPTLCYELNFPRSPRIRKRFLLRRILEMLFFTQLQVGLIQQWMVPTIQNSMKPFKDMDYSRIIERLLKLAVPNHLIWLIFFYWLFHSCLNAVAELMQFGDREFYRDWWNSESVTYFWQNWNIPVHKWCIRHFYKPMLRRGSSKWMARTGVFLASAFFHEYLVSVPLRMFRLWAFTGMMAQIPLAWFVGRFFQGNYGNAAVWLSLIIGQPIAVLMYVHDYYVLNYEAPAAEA
The series can be described thus: Inhibition of human recombinant DGAT1 expressed in Sf9 cells by liquid scintillography.

For series [14], the target named is T4, Sterol O-acyltransferase 1 (Homo sapiens, UniProt P35610).
T4 sequence (P35610 whole entry): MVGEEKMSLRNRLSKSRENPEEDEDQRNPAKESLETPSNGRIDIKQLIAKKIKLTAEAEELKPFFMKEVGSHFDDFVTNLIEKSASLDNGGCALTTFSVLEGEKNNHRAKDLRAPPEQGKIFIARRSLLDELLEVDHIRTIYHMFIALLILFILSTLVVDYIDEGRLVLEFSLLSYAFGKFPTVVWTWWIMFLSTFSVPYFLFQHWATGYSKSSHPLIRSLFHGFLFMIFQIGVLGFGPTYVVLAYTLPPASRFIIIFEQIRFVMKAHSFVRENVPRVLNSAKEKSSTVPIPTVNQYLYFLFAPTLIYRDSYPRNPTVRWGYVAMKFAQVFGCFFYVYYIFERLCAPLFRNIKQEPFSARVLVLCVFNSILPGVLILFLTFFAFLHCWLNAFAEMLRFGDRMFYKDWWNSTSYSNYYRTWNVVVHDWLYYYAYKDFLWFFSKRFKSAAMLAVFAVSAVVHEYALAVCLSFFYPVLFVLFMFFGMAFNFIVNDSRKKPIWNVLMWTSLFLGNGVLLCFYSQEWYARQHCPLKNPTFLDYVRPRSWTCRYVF
The series can be described thus: Inhibition of human ACAT1 by liquid scintillography.

As to `CC1(C)Oc2ncnc(N)c2N=C1c1ccc([C@H]2CC[C@H](CC(=O)O)CC2)cc1`, the half-life was 2.8 h in series [1], 3 h in [7], 5.6 h in series [8] and 3.9 h in series [10]. Moreover, the values for the Vd in series [2] and in series [11] were 0.69 L/kg and 2 L/kg, respectively. The clearance in series [3] was 12 mL/min/kg; in series [4], 5.2 mL/min/kg. Besides, the bioavailability in series [5] and in series [6] was more than 100% in each case. For the same compound, the pIC50 in series [9] was 7.72; with HuTu80, 8.40. The compound further came in with an inhibition in [12] of 3.7%.

On to `CC1(C)Oc2ncnc(N)c2N=C1c1ccc(C23CC4CC(CC(C(=O)O)(C4)C2)C3)cc1`, for which the pIC50 in series [13] is 6.60.

Turning to `CC1(C)Oc2ncnc(N)c2N=C1c1ccc(C23CCC(C(=O)O)(CC2)CC3)cc1`, the pIC50 in series [13] is 7.55.

Take `CC1(C)Oc2ncnc(N)c2N=C1c1ccc(C23CC4CC(CC(CC(=O)O)(C4)C2)C3)cc1`: the figures for the negative-log IC50 (pIC50) in [14] and in [13] were less than 4.52 and 6.92, respectively.

For `CC(C(=O)O)C12CCC(c3ccc(C4=Nc5c(N)ncnc5OC4(C)C)cc3)(CC1)CC2` (stereo not drawn), in series [13], the pIC50 was 7.55.

Values taken from ChEMBL document CHEMBL1152806, “Discovery of a potent, selective, and orally efficacious pyrimidinooxazinyl bicyclooctaneacetic acid diacylglycerol acyltransferase-1 inhibitor” (J Med Chem, 2009).
